The values that follow come from article PMC6371780 (ACS chemical neuroscience, 2018).

In series [1] the test system is COX-1. The note with it: cited from earlier work.
Series [2] concerns COX-1. The note with it: cited from earlier work; for IC50: read-out: IC50 COX-1 monkey.
The subject of series [3] is COX-1. The note with it: cited from earlier work. The source holds these as a separate data set.
Series [4] relates to COX-2. The conditions noted are these: read-out: IC50 COX-2 monkey; cited from earlier work.
Series [5] addresses T1, COX-1 (Macaca mulatta, UniProt F6S984).
T1 sequence (F6S984 25-599): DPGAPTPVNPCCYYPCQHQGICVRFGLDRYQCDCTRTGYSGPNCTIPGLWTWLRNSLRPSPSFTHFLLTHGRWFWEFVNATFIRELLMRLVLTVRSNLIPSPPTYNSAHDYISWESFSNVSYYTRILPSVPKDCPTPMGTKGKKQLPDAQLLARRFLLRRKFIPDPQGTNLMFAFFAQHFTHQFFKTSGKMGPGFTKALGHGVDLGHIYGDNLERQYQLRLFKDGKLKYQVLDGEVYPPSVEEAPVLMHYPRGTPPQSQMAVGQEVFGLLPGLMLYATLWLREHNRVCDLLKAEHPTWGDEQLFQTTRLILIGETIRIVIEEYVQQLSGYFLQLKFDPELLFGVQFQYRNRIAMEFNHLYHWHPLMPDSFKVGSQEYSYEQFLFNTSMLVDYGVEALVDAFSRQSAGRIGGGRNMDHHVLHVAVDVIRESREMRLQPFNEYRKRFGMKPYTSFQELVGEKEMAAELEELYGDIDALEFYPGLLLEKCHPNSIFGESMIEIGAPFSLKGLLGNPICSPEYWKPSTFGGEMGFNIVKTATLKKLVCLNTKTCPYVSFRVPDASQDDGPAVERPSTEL
The series is described as follows: paired baseline/preblock PET experiments with [11C]PS13 in rhesus monkey. The note with it: for whole-brain radioactivity of [11C]PS13 after administration of blocker: 45 min after radioligand, PS13 1 mg/kg, KTP-Me 3 mg/kg i.v.; for peak whole-brain radioactivity of [11C]PS13 after administration of blocker: blocker i.v. before [11C]PS13: PS13 1 mg/kg, KTP-Me 3 mg/kg, MC1 0.3 mg/kg; for decline of whole-brain radioactivity from peak / radioactivity in whole brain: 45 min after injection. The format is in vivo, rhesus monkey (Macaca mulatta). An outline of the steps: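 Male rhesus monkeys (7.5–12.8 kg) received an i.v. bolus of radioligand (212 ± 37 MBq; 114 ± 74 GBq/μmol) over 1 min. A baseline scan was followed more than 3 h later by a blocking scan, with inhibitor given i.v. minutes before radioligand. Scans were corrected for attenuation and scatter, and frames ran from 30 s to 10 min. Whole-brain (gray matter) time–activity curves were expressed as SUV.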

For series [6], the target named is T1, COX-1. The series is described as follows: kinetic modeling of PET data. The note with it: for VND of [11C]PS13 (x-axis intercept of Lassen plot), by blocker experiment: PS13 1 mg/kg or KTP-Me 3 mg/kg as blocker; for reduction of [11C]PS13 brain regional VT values by preadministration: KTP-Me 3 mg/kg, MC1 0.3 mg/kg i.v. The format is in vivo, rhesus monkey. An outline of the steps: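 Each baseline scan was followed >3 h later by a blocking scan, with blocker given as an i.v. bolus 5–10 min before radioligand. Femoral arterial samples were taken every 15 s to 120 s, then at 3–120 min, and parent radioligand was measured by reversed-phase radio-HPLC. VT was estimated by voxel-level Logan analysis, uncorrected for blood volume, with identifiability as % SE. A Lassen plot of regional VT gave occupancy from its slope and VND from its x-intercept.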

A short description of series [7]: log D by partition between n-octanol and sodium phosphate buffer. The format is physicochemical. The conditions noted are these: n-octanol / sodium phosphate buffer 0.15 M, pH 7.4. An outline of the steps:
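Radioligand partitioned between n-octanol and 0.15 M sodium phosphate buffer, pH 7.4. Radioactivity in each phase counted by γ-counter. Buffer-phase radioactivity corrected for parent fraction by reversed-phase radio-HPLC on a C18 column.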

Series [8] is described as follows: plasma free fraction by ultrafiltration, monkey plasma. The format is in vitro ADME. In short, it runs like this: (§1)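 Free fraction was measured in triplicate by ultrafiltration through membrane filters, with filtrate radioactivity read by γ-counting. Plasma was venous plasma from each monkey, or pooled human arterial plasma stored at −80 °C. The human plasma served as the standard for normalization across studies.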

The nature of series [9]: plasma free fraction by ultrafiltration, pooled human plasma. The format is in vitro ADME. The note with it: pooled (standard) human plasma. In short, it runs like this:
as §1

Series [10] in a line: radioligand stability in monkey whole blood and plasma in vitro. The format is in vitro ADME. The conditions noted are these: monkey whole blood or plasma, 30 min, room temperature. An outline of the steps: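 Formulated radioligand was incubated with monkey whole blood or plasma at room temperature for at least 30 min. Blood was lysed with water, and samples were deproteinized with acetonitrile and centrifuged at 10 000g. Supernatants were analysed by reversed-phase radio-HPLC, and precipitates were γ-counted for extraction efficiency. Stability was taken as the % unchanged radioligand divided by radiochemical purity.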

The nature of series [11]: baseline PET brain time-activity curves in rhesus monkey. The format is in vivo, rhesus monkey (Macaca mulatta). The note with it: for decline of whole-brain radioactivity from peak / radioactivity concentration in whole brain: at 85 min; for peak radioactivity concentration in whole brain / time of peak radioactivity concentration in whole brain: i.v. radioligand. In short, it runs like this: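 Male rhesus monkeys (7.5–12.8 kg) were given ketamine (10 mg/kg i.m.) and kept on 1.6% isoflurane, head in a stereotaxic frame, and imaged on a microPET Focus 220. Radioligand (212 ± 37 MBq) in saline-ethanol 90:10 was given as an i.v. bolus over 1 min. The 120 min acquisition was reconstructed by FORE/2D FBP with attenuation, scatter and decay correction and coregistered to an MRI template. Regional gray-matter curves were expressed as SUV.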

A short description of series [12]: radiometabolite analysis of monkey plasma after i.v. radioligand. The format is in vivo, rhesus monkey.
The subject of series [13] is COX-2. The conditions noted are these: read-out: IC50 COX-2 human; cited from earlier work.
For series [14] the following is noted: cited from earlier work.
Setting [15] is: baseline of the paired experiment using KTP-Me.
Setting [16] is: baseline of the paired experiments using PS13.
The mark [17] stands for this setting: baseline of the paired experiment with MC1.

Read-outs that look alike come from different tables or passages of the source. Bounds are passed on as bounds.

One may read the IC50 as the concentration at which inhibition is half-maximal.

With `C[C@@H](C(=O)O)c1cccc(C(=O)c2ccccc2)c1` (single isomer, unassigned) [R-enantiomer of KTP], in the series on COX-1 [1], the “potency for inhibiting COX-1” value was “negligible potency”.
With `C[C@H](C(=O)O)c1cccc(C(=O)c2ccccc2)c1` [KTP, (S)-ketoprofen, reference compound], the half-maximal inhibitory concentration (IC50) in the series on COX-1 [2] is 1 nM; in the series on COX-1 [3] (read-out: IC50 COX-1 human), 20 nM; with COX-1 [3] (read-out: IC50 for inhibiting human COX-1) it was 47 nM; with COX-2 [4], 400 nM.
As for `COC(=O)[C@@H](C)c1cccc(C(=O)c2ccccc2)c1` [KTP-Me, (S)-ketoprofen methyl ester, reference compound], at COX-1 [5], the “whole-brain radioactivity of [11C]PS13 after administration of blocker” value was 1.09 SUV and the “peak whole-brain radioactivity of [11C]PS13 after administration of blocker” value (“peak whole-brain radioactivity” for short) is 4.14 SUV. At COX-1 [6], the “VND of [11C]PS13 (x-axis intercept of Lassen plot), by blocker experiment” value is 1.8 mL/cm^3. The “COX-1 occupancy (slope of Lassen plot)” value on COX-1 [6] (PS13 1 mg/kg, KTP-Me 3 mg/kg i.v., radioligand [11C]PS13) is given as 72 ± 4%.
On to `COc1cc(NCc2cccs2)nc(-c2ccc(S(C)(=O)=O)cc2)n1` [MC1, 6-methoxy-2-(4-(methylsulfonyl)phenyl)-N-(thiophen-2-ylmethyl)pyrimidin-4-amine, reference compound], for which the “time of peak brain radioactivity of [11C]PS13 after administration of blocker” value on COX-1 [5] (MC1 0.3 mg/kg i.v.) came to 3.5 min. Further, at COX-1 [5], the “peak whole-brain radioactivity” value is given as 4.86 SUV. Further, the “reduction of [11C]PS13 brain regional VT values by preadministration” value on COX-1 [6] (PS13 1 mg/kg) is listed as “no effect”. Also, the “fold lower potency for inhibiting COX-1 than COX-2” value in the series with COX-1 [2] (monkey) and with COX-1 [3] (human) was above 1000 fold each time.
Consider `COc1ccc(-c2nc(OCC(F)(F)F)nn2-c2ccc(OC)cc2)cc1` [PS13, 1,5-bis(4-methoxyphenyl)-3-(2,2,2-trifluoroethoxy)-1H-1,2,4-triazole], for which, at COX-1 [5], the “whole-brain radioactivity of [11C]PS13 after administration of blocker” value was 1.11 SUV and the “peak whole-brain radioactivity” value came out at 3.60 SUV. Also, at COX-1 [6], the “VND of [11C]PS13 (x-axis intercept of Lassen plot), by blocker experiment” value is reported as 2.5 mL/cm^3. Moreover, the “reduction of [11C]PS13 brain regional VT values by preadministration” value at COX-1 [6] (PS13 1 mg/kg) is given as “about 55%”. The receptor occupancy at 1 mg/kg on COX-1 [6] (rhesus monkey, iv, read-out: COX-1 occupancy (slope of Lassen plot)) came to 87 ± 4%.
For `COc1ccc(-c2nc(OCF)nn2-c2ccc(OC)cc2)cc1` [[^2H2,^18F]PS2], the IC50 with COX-1 [2] was 3.6 ± 1 nM; with COX-1 [3] (read-out: IC50 COX-1 human) it was 4 ± 2 nM; with COX-2 [4] it was above 1000 nM.
In the case of `[2H]C([2H])([18F])Oc1nc(-c2ccc(OC)cc2)n(-c2ccc(OC)cc2)n1` [[^2H2,^18F]PS2], in series [7], the “log D (n = 6)” value is on record as 3.26 ± 0.01. In addition, in series [8], the “monkey fP (n = 3)” value stood at 0.039 ± 0.001. In addition, the “human fP (n = 3)” value in series [9] worked out at 0.021 ± 0.000. Also, the radiochemical stability in series [10] is above 99%. In addition, in [11], the “decline of whole-brain radioactivity from peak” value (“decline” for short) is reported as 74% and the “radioactivity concentration in whole brain” value was 1.05 SUV. In [11] (rhesus monkey), the “peak radioactivity concentration in whole brain” value turned out to be 4.11 SUV, the “time of peak radioactivity concentration in whole brain” value is 7 min and the “radioactivity in skull on brain image (radiodefluorination)” value is “uptake of radioactivity in skull”. Also, in series [12] (by about 25 min after i.v. injection), the “radioactivity in plasma that was parent radioligand” value was determined as 50%.
On to `COc1ccc(-c2nc(OC)nn2-c2ccc(OC)cc2)cc1` [[^11C]PS1], for which the half-inhibitory concentration (IC50) with COX-1 [2] is 4.6 ± 1.3 nM; in the series with COX-1 [3] (read-out: IC50 COX-1 human), 5 ± 5.2 nM; with COX-2 [4], above 1000 nM; in the series with COX-2 [13], above 1000 nM.
Take `COc1ccc(-c2nc(O[11CH3])nn2-c2ccc(OC)cc2)cc1` [[^11C]PS1]: the “log D (n = 6)” value in series [7] is listed as 3.29 ± 0.00. Besides, the “monkey fP (n = 3)” value in series [8] is reported as 0.042 ± 0.001. In addition, the “human fP (n = 3)” value in [9] was 0.036 ± 0.001. In series [10], this compound yielded a radiochemical stability above 99%. Further, in [11], the “decline” value was 85% and the “radioactivity concentration in whole brain” value worked out at 0.62 SUV. Moreover, in series [11] (rhesus monkey), the “peak radioactivity concentration in whole brain” value is reported as 4.26 SUV and the “time of peak radioactivity concentration in whole brain” value was 1.75 min.
Consider `COc1ccc(-c2nc(OCC(F)(F)F)nn2-c2ccc(OC)cc2)cc1` [[^11C]PS13, [^11C]1,5-bis(4-methoxyphenyl)-3-(2,2,2-trifluoroethoxy)-1H-1,2,4-triazole], for which, in [7], the “log D (n = 6)” value came to 4.26 ± 0.04. Besides, the “monkey fP (n = 3)” value in series [8] is listed as 0.011 ± 0.001. Further, the “human fP (n = 3)” value in [9] is reported as 0.002 ± 0.000. Besides, the radiochemical stability in series [10] is on record as above 99%. The “decline” value in [11] was 54%. Moreover, at COX-1 [5] (setting [15]), the “decline” value is 43%, the “radioactivity in whole brain” value is given as 1.65 SUV and the “peak radioactivity in whole brain” value amounted to 2.90 SUV. Besides, at COX-1 [5] (setting [16]), the “decline” value is recorded as 36%, the “radioactivity in whole brain” value was 1.88 SUV and the “peak radioactivity in whole brain” value stood at 2.92 SUV. Further, on COX-1 [5] (setting [17]), the “peak uptake of radioactivity in brain” value came to 3.73 SUV and the “time of peak uptake of radioactivity in brain” value was found to be 3.5 min. The “radioactivity in plasma represented by each species” value in [12] (90 min after i.v. injection of [11C]PS13, radio-HPLC) is 48.9%. Also, in series [12] (at 90 min, baseline and self-block experiments), the “radioactivity in plasma represented by unchanged radioligand” value is recorded as “about 50%”. Further, the “identifiability (SE) of VT” value on COX-1 [6] (all examined brain regions, Logan graphical analysis) is recorded as 0.1–1.8%. Moreover, the “radioactivity uptake in brain specifically bound to COX-1” value on COX-1 [6] (pharmacological preblock experiments, monkey) is “about 55%”.
Regarding [^11C]-Ketoprofen [[^11C]KTP], the brain penetrance result in series [14] is recorded as “poorly brain-penetrant”.
